A short description of this data set: Toxicity liver stage against HepG2, at 10uM. Type of data set: cell-based. On the set-up: test concentration 10 uM, cell line HepG2-A16-CD81EGFP. The following applies: human, HepG2-A16-CD81EGFP cells; read-out: INHIBITION
Summed up: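 Uninfected HepG2-A16-CD81EGFP cells, 3 × 10^3 per well, 1536-well, plated on prespotted compound at 10 μM final, parasite-free screening media added to match infected plates; puromycin 10 μM positive, DMSO 0.5% negative; run in parallel with 48 h PbLuc assay at 37 °C, 5% CO2; viability by CellTiter-Glo luminescence, normalized to controls.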
Turning to `Cc1ccc(NC(=O)Nc2c[nH]c(=O)[nH]c2=O)c(Cl)c1`, the cytotoxicity at 10 µM is -4.28%.

With `CN(Cc1cccc(C(F)(F)F)c1)Cc1nc(-c2cnccn2)no1`, the cytotoxicity at 10 µM was determined as 1.35%.

As to `O=S(=O)(c1ccc(Cl)cc1)N1CCOC[C@H](Oc2cnccn2)C1`, the cytotoxicity at 10 µM was -2.57%.

`O=S(=O)(c1ccc(F)cc1)N1CCOC[C@H](Oc2cnccn2)C1`: the cytotoxicity at 10 µM was found to be 5.88%.

For the compound `COc1ncccc1C(=O)NCCn1nc(C)ccc1=O`, the cytotoxicity at 10 µM was -7.69%.

On to `CN1CCN(Cc2cccnc2)C(=O)C12CCN(S(C)(=O)=O)CC2`, for which the cytotoxicity at 10 µM is 0.611%.

On to `COCCN1C[C@H]2CCN(C(C)=O)CC[C@H]2S1(=O)=O`, for which the cytotoxicity at 10 µM worked out at 15.4%.

For the compound `CCN1C[C@H]2CCN(C(=O)C3CCCO3)CC[C@H]2S1(=O)=O` (stereo partly specified), the cytotoxicity at 10 µM was determined as 18%.

Consider `Cc1ccccc1-n1c(O)cc(C)c(C#N)c1=O`, for which the cytotoxicity at 10 µM was -1.54%.

Turning to `O=C(NC1CC1)[C@H]1CN(Cc2ccccc2)C[C@@H]1C(=O)c1ccccc1`, the cytotoxicity at 10 µM was found to be 0.401%.

With `CC(=O)N1CCc2nnc(C3CCCCN3CC3CC3)n2CC1` (stereo unspecified), the cytotoxicity at 10 µM is -15.4%.

With `Cc1ccc(C2CCCN(C(=O)c3cnn(C)c3)C2)nc1` (stereo unspecified), the cytotoxicity at 10 µM was -25.8%.

`Cc1cc(C)c2cc(CNCCCN3CCOCC3)c(=O)[nH]c2c1`: the cytotoxicity at 10 µM was -23.8%.

As for `O=C(CCNC(=O)C1=Cc2ccccc2OC1)Nc1cccnc1`, the cytotoxicity at 10 µM was -0.956%.

In the case of `O=C1OCCC1N1CCN(c2cnccn2)CC1` (stereo unspecified), the cytotoxicity at 10 µM is -0.0916%.

As for `O=C1CCCCN1CCCNCc1cnc(C2CCC2)s1`, the cytotoxicity at 10 µM was 0.00973%.

Turning to `COC(=O)c1ccc(Cn2cccc(C(F)(F)F)c2=O)s1`, the cytotoxicity at 10 µM is -8.03%.

With `O=C1CCN(C(=O)NCc2cccc(Oc3ccccc3)c2)CCN1`, the cytotoxicity at 10 µM stood at 4.11%.

Turning to `CCN(C)c1cc(CNC(=O)CNC(=O)CC2CCCCC2)ccn1`, the cytotoxicity at 10 µM amounted to 2.34%.

With `CC(C)N1CC(C(=O)NC(C)(C)CNC(=O)OC(C)(C)C)CC1=O` (stereo unspecified), the cytotoxicity at 10 µM is -9.96%.

Regarding `COC(=O)c1cccc(S(=O)(=O)N2CSCC2C(=O)N(C)C2CC2)c1` (stereo unspecified), the cytotoxicity at 10 µM came to 5.15%.

As for `COC(=O)COc1cc(NCc2c(C)noc2C)c(Cl)cc1C`, the cytotoxicity at 10 µM was 3.2%.

`CCN(C(=O)C(C)C)C(c1cccnc1)c1ccc2c(c1)CCO2` (stereo unspecified): the cytotoxicity at 10 µM was 2.14%.

Consider `O=C(CCc1ccncc1)NCCOc1ncc(Cl)cc1Cl`, for which the cytotoxicity at 10 µM is -2.56%.

Regarding `CNC(=O)c1cccc(CCNC(=O)N2CCc3ccccc3C2)c1`, the cytotoxicity at 10 µM was 6.72%.

`COCCCNC(=O)CN1CCSC(c2ccccc2)C1` (stereo unspecified): the cytotoxicity at 10 µM was found to be 13.5%.

In the case of `CC1(CCNC(=O)NCc2ccsc2)OCCO1`, the cytotoxicity at 10 µM is -6.21%.

For the compound `NC(=O)c1ccc(S(=O)(=O)NCCc2ccccn2)cc1`, the cytotoxicity at 10 µM was -16%.

`O=C(c1ncoc1-c1ccco1)N1CCCN(c2ncccn2)CC1`: the cytotoxicity at 10 µM was determined as 2.7%.

In the case of `CN(CC(=O)NCCCOc1ccc(F)cc1)c1ccc(C#N)cn1`, the cytotoxicity at 10 µM is -0.844%.

With `CN(CCn1cccn1)c1cc(C(F)(F)F)nc(-c2cccnc2)n1`, the cytotoxicity at 10 µM is -3.63%.

As for `CCCn1nc(-c2nc(C3CC3)no2)ccc1=O`, the cytotoxicity at 10 µM came out at 1.77%.

In the case of `CN(C)Cc1nc(-n2cnc(C(=O)NC3CCCC3)c2)n2ccccc12`, the cytotoxicity at 10 µM was 7.75%.

For `O=C1CC[C@@H](CN(Cc2ccncc2)Cc2nc(-c3cccs3)no2)N1`, the cytotoxicity at 10 µM is -10.7%.

Consider `Cc1ccn2c(F)c(C(=O)N3CCC4(CCCN(C)C4=O)C3)nc2c1` (stereo unspecified), for which the cytotoxicity at 10 µM amounted to 2.51%.

Take `Cc1ccc2ncn(C(C)Cn3cccn3)c(=O)c2c1` (stereo unspecified): the cytotoxicity at 10 µM came to 4.4%.

As for `COCCN(C)C[C@@H]1CN(C(=O)c2cccc(C#N)c2)C[C@@H]1CO`, the cytotoxicity at 10 µM turned out to be 14.5%.

For the compound `CCn1ccnc1CN1CCCC(CO)(CCCc2ccccc2)C1` (stereo unspecified), the cytotoxicity at 10 µM is -4.84%.

For the compound `Cc1nc(CN)cc(N2CCC(O)(c3ccc(Cl)cc3)CC2)n1`, the cytotoxicity at 10 µM is -8.13%.

Consider `CCOC(=O)CNC(=O)N1CCCC(CNC(=O)c2ccco2)C1` (stereo unspecified), for which the cytotoxicity at 10 µM was -10.9%.

On to `CCC(=O)Nc1cccc(OCC(=O)N(C)Cc2nc(C)c[nH]2)c1`, for which the cytotoxicity at 10 µM was -4.54%.

For `CCN1CCCC(C)(C(=O)NCCc2nnc(C)[nH]2)C1` (stereo unspecified), the cytotoxicity at 10 µM came out at 1.1%.

`CCC(Cn1ccc2[nH]c(=O)c(C#N)cc2c1=O)OC` (stereo unspecified): the cytotoxicity at 10 µM is 2.33%.

On to `CC(C)(C)CN1CCN(CC2CC2)C(CCO)C1` (stereo unspecified), for which the cytotoxicity at 10 µM was -2.42%.

As for `Cc1ccc(CN2CCN(CC(=O)N(C)C)[C@@H]3CS(=O)(=O)C[C@@H]32)cc1C`, the cytotoxicity at 10 µM was determined as 1.18%.

Consider `Cc1cc(C(=O)O)cc(S(=O)(=O)Nc2ccc3c(c2)OCCCO3)c1C`, for which the cytotoxicity at 10 µM is -4.72%.

Turning to `Cc1ccc(C(=O)N2CCN(Cc3cccs3)CC2)c(=O)[nH]1`, the cytotoxicity at 10 µM is -8.39%.

As for `Cc1cc(CN2CCCC(Cn3cncn3)C2)no1` (stereo unspecified), the cytotoxicity at 10 µM was -2.12%.

Regarding `O=C(c1nccc2ccccc12)N1CCCCC1Cn1cccn1` (stereo unspecified), the cytotoxicity at 10 µM was -4.31%.

Consider `Cc1cc(C)n(CC2CCCN2C(=O)c2ccnc(N(C)C)c2)n1` (stereo unspecified), for which the cytotoxicity at 10 µM is -16.8%.

For `CN(C(=O)c1ccc(Cl)cc1)C1CCN(c2ccccn2)CC1`, the cytotoxicity at 10 µM is -21%.

Consider `Cc1ccccc1CCNC(=O)N1CCCC(c2nncn2C)C1` (stereo unspecified), for which the cytotoxicity at 10 µM is -29.8%.

Turning to `CCCOc1cccc(NS(=O)(=O)c2cc(C(=O)O)cs2)c1`, the cytotoxicity at 10 µM was determined as 1.09%.

`Cc1cc(CNc2ccc(C(=O)N3CCCC(C)C3)cc2C)no1` (stereo unspecified): the cytotoxicity at 10 µM was -3.92%.

As to `CCOc1ccc(Cl)c(C(=O)N2CCN(CCO)CC2)n1`, the cytotoxicity at 10 µM is -5.15%.

For `CC(=O)NCCNC(=O)c1sc(-c2ccc(C)cc2C)nc1C`, the cytotoxicity at 10 µM is -7.62%.

`Cc1ccc(NC2CCN(C(=O)Cn3nc(C)cc3C)CC2)nn1`: the cytotoxicity at 10 µM was -1.81%.

On to `Cc1oc(C)c(C(=O)NCc2ccccc2S(=O)(=O)N(C)C)c1C`, for which the cytotoxicity at 10 µM was found to be 1.97%.

For `COCCOc1ccc(NC(=O)C2CC(=O)N(C)C2)cn1` (stereo unspecified), the cytotoxicity at 10 µM is -5.31%.

As to `Cc1ncc2c(n1)C1(CCN(C(=O)C(C)C)CC1)OCC2`, the cytotoxicity at 10 µM is 5.49%.

With `O=C1CCC2(CCC(NC3CCOC3)CC2)N1Cc1ccncc1` (stereo unspecified), the cytotoxicity at 10 µM is 3.61%.

As for `COc1cc2c(cc1CN1CCn3c(CO)nnc3C1)CCC2`, the cytotoxicity at 10 µM was -4.05%.

On to `Cc1ccc(C(=O)N2CCC3(CC2)COC(COc2cccnc2)C3)o1` (stereo unspecified), for which the cytotoxicity at 10 µM is -3.16%.

In the case of `CC(=O)N1CCN(c2cc(CCN)nc(C3CC3)n2)CC1`, the cytotoxicity at 10 µM was -26.2%.

`Cc1ccc(N2CCCC3(CCCC(=O)N3)C2)nn1` (stereo unspecified): the cytotoxicity at 10 µM is -1.52%.

Regarding `O=c1c2sccc2nc2n1CCN(Cc1cc(F)ccc1F)CC2`, the cytotoxicity at 10 µM was -21.8%.

`CN(C)Cc1cncc2c1CCN(C1CCOCC1)C2`: the cytotoxicity at 10 µM was 11.1%.

With `CO[C@@H]1CCN(Cc2ccc(C)o2)[C@H]1Cc1ccccc1`, the cytotoxicity at 10 µM is -3.15%.

As to `CN(C)[C@@H]1CN(C(=O)Cc2cccc(F)c2)[C@@H]2CCCO[C@H]12`, the cytotoxicity at 10 µM came to 1.37%.

For the compound `Cn1ccc(C(=O)N2C[C@H]3CCC[C@@]3(COCc3cccnc3)C2)n1`, the cytotoxicity at 10 µM turned out to be 6.87%.

On to `CC(C)CC(=O)N1C[C@@H]2CCN(c3cnccn3)C[C@@H]2C1`, for which the cytotoxicity at 10 µM came out at 3.44%.

The values are drawn from ChEMBL document CHEMBL4513216, “Probing the Open Global Health Chemical Diversity Library for Multistage-Active Starting Points for Next-Generation Antimalarials” (ACS Infect Dis, 2020).
